Entries after “also recorded” stand apart in the source; their conditions may differ.
Key:
5-HT1AR [1] = target: T1, 5-HT1AR (Homo sapiens, UniProt P08908); test: 5-HT1AR competition binding with [3H]8-OH-DPAT
T1 sequence (P08908 1-422): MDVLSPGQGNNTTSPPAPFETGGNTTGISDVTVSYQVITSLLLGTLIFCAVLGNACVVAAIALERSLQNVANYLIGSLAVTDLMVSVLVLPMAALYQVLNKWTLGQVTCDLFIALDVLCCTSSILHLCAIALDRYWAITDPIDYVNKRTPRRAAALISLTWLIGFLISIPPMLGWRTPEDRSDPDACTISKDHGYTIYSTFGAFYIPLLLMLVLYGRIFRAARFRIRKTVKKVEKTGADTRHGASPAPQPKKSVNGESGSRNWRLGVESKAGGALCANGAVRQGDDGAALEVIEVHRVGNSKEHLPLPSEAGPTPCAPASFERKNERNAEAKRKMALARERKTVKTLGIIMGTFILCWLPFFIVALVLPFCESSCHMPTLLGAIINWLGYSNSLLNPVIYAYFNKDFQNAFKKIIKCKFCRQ

α-1AR = α-1AR competition binding with [3H]-7-methoxyprazosin; conditions: for selectivity for 5-HT1AR over α-1AR: ratio of Ki values
5-HT1AR [2] = target: T1, 5-HT1AR; test: Agonist-stimulated [35S]GTPγS binding in CHO-h5-HT1A cell membranes; assay type: biochemical
Summary of the method: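 Membranes from CHO cells stably expressing human 5-HT1AR were used. [35S]GTPγS was added at 0.1 nM and incubation continued for 60 min at room temperature. The reaction was stopped by rapid filtration through GF/B filters, followed by three washes with ice-cold 20 mM HEPES, pH 7.4. Bound radioactivity was counted by liquid scintillation. The response was taken as binding above basal.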

Row | Compound | 5-HT1AR binding affinity (in words) (5-HT1AR [1]) | selectivity for 5-HT1AR over α-1AR (in words) (α-1AR) | selectivity for 5-HT1AR over α-1AR (α-1AR) | agonist profile as measured by GTPγS binding (in words) (5-HT1AR [2])
1 | Cn1c(=O)cnn(CCCCN2CCN(c3ncccc3F)CC2)c1=O [Compound 29] | high affinity | excellent selectivity | – | –
2 | Cn1c(=O)cnn(CCCCN2CCN(c3ccc(I)cc3)CC2)c1=O [Compound 19] | sharp decrease in affinity | – | – | –
3 | Cn1c(=O)cnn(CCCCN2CCN(c3ccccn3)CC2)c1=O [Compound 27, 4-Methyl-2-(4-(4-(pyridin-2-yl)piperazin-1-yl)butyl)-1,2,4-triazine-3,5(2H,4H)-dione] | high affinity | excellent selectivity | – | –
4 | Cn1c(=O)cnn(CCCCN2CCN(c3ccccc3C#N)CC2)c1=O [Compound 20] | nanomolar affinity | – | – | –
5 | Cn1c(=O)cnn(CCCCN2CCN(c3ccccc3S)CC2)c1=O [Compound 31] | nanomolar affinity | – | > 10000 times | –
6 | Cn1c(=O)cnn(CCCCN2CCN(c3cccc(F)n3)CC2)c1=O [Compound 32] | high affinity; also recorded: nanomolar affinity | excellent selectivity; also recorded: higher selectivity to 5-HT1AR over α-1AR in comparison to CUMI-101 | – | robust agonist profile
7 | Cn1c(=O)cnn(CCCCN2CCN(c3cccc(Br)n3)CC2)c1=O [Compound 33] | high affinity | excellent selectivity | – | –
8 | Cn1c(=O)cnn(CCCCN2CCN(c3ccccc3OCCCF)CC2)c1=O [Compound 14] | nanomolar affinity | – | – | –
9 | Cn1c(=O)cnn(CCCCN2CCN(c3cccc(O)c3)CC2)c1=O [Compound 25] | nanomolar affinity; also recorded: high affinity | excellent selectivity | – | –
10 | Cn1c(=O)cnn(CCCCN2CCN(c3c(Br)cccc3C#N)CC2)c1=O [Compound 23] | sharp decrease in affinity | – | – | –
11 | CSc1ccccc1N1CCN(CCCCn2ncc(=O)n(C)c2=O)CC1 [Compound 17] | nanomolar affinity | – | – | –

Further lines, results first:

Row | 5-HT1AR binding affinity (in words) (5-HT1AR [1]) | selectivity for 5-HT1AR over α-1AR (in words) (α-1AR) | selectivity for 5-HT1AR over α-1AR (α-1AR) | agonist profile as measured by GTPγS binding (in words) (5-HT1AR [2]) | Compound
12 | did not see considerable improvement | – | – | – | COc1ccccc1N1CCN(CCCCCn2ncc(=O)n(C)c2=O)CC1 [Compound 38]
13 | nanomolar affinity | – | – | – | COc1ccccc1N1CCN(CCCCn2ncc(=O)n(C)c2=O)CC1 [Compound 8]
14 | nanomolar affinity | – | – | – | CCOc1ccccc1N1CCN(CCCCn2ncc(=O)n(C)c2=O)CC1 [Compound 12]
15 | sharp decrease in affinity | – | – | – | COc1ccc(N2CCN(CCCCn3ncc(=O)n(C)c3=O)CC2)cc1 [Compound 10]
16 | sharp decrease in affinity | – | – | – | COc1ccc(N2CCN(CCCCn3ncc(=O)n(C)c3=O)CC2)c(OC)c1 [Compound 11]
17 | nanomolar affinity | – | > 10,000 times | – | Cn1c(=O)cnn(CCCCN2CCN(c3ccccc3O)CC2)c1=O [Compound 24]
18 | did not see considerable improvement | – | – | – | COc1ccc2cccc(N3CCN(CCCCCn4ncc(=O)n(C)c4=O)CC3)c2c1 [Compound 42]

— publication PMC4294696 (Bioorganic & medicinal chemistry letters, 2014)
